Reference: PubChem BioAssay
Calls of active or inactive are those of the source.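 Rule for the calls, unless noted: active = viability loss from added drug above about 55%, and viability with drug at most 40%, in both replicates (limit read from the data, passing the limit was not always enough); inconclusive = both conditions met in only one replicate; inactive = neither replicate meets both conditions.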

Assays:
[1] = Her2 expression decrease, cell viability multiplex – SKBR3 breast tumor cells, AlphaScreen, ATP viability, primary screen (AID 461;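 active = Her2 level under about 52% in both replicate screens, with viability over 70% of control, limit read from the data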;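 for Her2 level: lower value means less Her2 protein in the cells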;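 for viability: percent of carrier control wells set as 100% viability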); settings: SKBR3 Her2 protein level, 18-24 h, measured here: SKBR3 viability, ATP luminescence, at 10 µM
[2] = target: Receptor tyrosine-protein kinase erbB-2 (Homo sapiens) (UniProt P04626); assay: as above; settings: 18-24 h, at 10 µM, stronger effect = lower value
Sequence of Receptor tyrosine-protein kinase erbB-2 (Homo sapiens) (P04626 whole entry, looked up): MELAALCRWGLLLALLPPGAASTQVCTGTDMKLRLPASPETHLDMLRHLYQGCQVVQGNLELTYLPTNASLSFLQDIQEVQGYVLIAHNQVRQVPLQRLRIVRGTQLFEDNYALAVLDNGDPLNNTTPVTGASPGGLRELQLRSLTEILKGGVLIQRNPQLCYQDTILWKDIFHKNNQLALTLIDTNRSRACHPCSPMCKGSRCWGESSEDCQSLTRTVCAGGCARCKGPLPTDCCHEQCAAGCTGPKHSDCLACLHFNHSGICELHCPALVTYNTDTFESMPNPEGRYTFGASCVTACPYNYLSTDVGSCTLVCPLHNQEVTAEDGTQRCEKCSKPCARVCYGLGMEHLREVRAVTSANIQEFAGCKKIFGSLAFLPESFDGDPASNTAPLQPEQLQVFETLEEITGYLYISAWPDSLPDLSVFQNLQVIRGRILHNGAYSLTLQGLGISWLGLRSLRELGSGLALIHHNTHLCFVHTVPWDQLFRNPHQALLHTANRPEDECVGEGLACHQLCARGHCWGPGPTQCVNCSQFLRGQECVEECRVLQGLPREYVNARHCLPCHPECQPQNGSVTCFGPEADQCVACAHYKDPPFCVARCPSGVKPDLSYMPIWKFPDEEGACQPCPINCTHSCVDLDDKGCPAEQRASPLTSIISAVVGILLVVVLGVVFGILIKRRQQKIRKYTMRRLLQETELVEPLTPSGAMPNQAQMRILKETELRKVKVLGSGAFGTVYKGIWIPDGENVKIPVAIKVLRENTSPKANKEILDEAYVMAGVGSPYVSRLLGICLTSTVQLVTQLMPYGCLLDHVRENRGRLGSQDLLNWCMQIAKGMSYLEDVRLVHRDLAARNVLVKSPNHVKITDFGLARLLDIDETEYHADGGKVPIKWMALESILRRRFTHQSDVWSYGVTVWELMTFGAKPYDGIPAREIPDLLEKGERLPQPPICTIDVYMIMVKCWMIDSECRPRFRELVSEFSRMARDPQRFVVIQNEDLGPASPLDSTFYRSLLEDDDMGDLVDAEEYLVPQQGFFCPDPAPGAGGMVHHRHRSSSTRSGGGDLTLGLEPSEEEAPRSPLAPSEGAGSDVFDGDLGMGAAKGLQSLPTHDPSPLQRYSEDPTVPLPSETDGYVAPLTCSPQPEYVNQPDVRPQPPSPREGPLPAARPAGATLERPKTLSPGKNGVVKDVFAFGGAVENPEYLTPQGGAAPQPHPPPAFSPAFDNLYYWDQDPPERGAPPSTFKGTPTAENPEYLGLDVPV

[3] = reduced viability of SK-BR-3 breast cancer cells – cell-based, 24 h, human, pilot screen (AID 572;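 active = viability at or below 10% of carrier control in both of two separate runs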;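 note: compound exposure lasted between 18 and 24 h rather than exactly 24 h; 100% = carrier-treated control wells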); settings: SK-BR-3 viability, CellTiter-Glo luminescence, at 10 µM, stronger effect = lower value
[4] = HUVEC growth inhibition – cell-based, human, primary screen (AID 575;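 active = viability at or below 30% in both replicate assays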;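 note: 100% = median of untreated cell wells with 0.1% DMSO on each plate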); settings: HUVEC proliferation, CellTiter-Glo luminescence, 72 h; at 10 µM; stronger effect = lower value
How it was run: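 Material: primary human umbilical vein endothelial cells / Schedule: 72 h exposure, 37 °C, 5% CO2, 30 min RT equilibration / Signal: ATP-based CellTiter-Glo luminescent read / Read-out basis: percent of median DMSO-control luminescence / Control set: 32 DMSO-only cell-control wells (high), 32 MePR drug-control wells (low) per plate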

[5] = H69AR cell proliferation blockers – human, duplicate replicates, primary screen (AID 580;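 active = viability at or under a set limit in both replicates, limit being median viability minus 3 SD, cut at about 48% in these data, passing the limit was not always enough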;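 note: 100% = mean luminescence of untreated wells and 0% = no signal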); settings: H69AR lung tumor cells viability, ATP luminescence, 72 h; at 10 µM; stronger effect = lower value
[6] = MRP1 drug-resistance reversers in H69AR cells – cell-based, doxorubicin co-treatment, pilot screen (AID 601); settings: CellTiter-Glo, 72 h, at 10 µM; for differential viability (reversal): stronger effect = higher value
[7] = yeast transport mutant growth inhibition pilot in 384-well plates, post-Golgi transport modulator project (AID 636; in the data active = inhibition above about 31%); settings: absorbance 615 nm, about 18 h, stronger effect = higher value
[8] = growth suppression of yeast trafficking mutant, preliminary HTS, modulators of trafficking downstream of Golgi apparatus project, 1536-format plate, OD 615 nm (AID 637; in the data active = inhibition above about 30%); settings: yeast transport mutant growth, absorbance 615 nm, 18 h; stronger effect = higher value
[9] = H69AR cells + 2 uM doxorubicin, measured here: viability with 2 uM doxorubicin, stronger effect = lower value
[10] = H69AR cells, compound alone cytotoxicity

SMILES	viability [1] [%]	Her2 level [2]	viability [3]	viability [4]	viability [5]	differential viability (reversal) ([6]; H69AR cells + 2 uM doxorubicin)	viability [6, 9] [%]	viability [6, 10] [%]	inhibition [7]	inhibition [8]
Cc1nc(NC2=NCN(CCN3CCOCC3)CN2)nc2c(C)cccc12	114	91.5% (inactive)	114% (inactive)	77.3% (inactive)	95.2% (inactive)	-12.6% (inactive)	108	95.2	-2.11% (inactive)	-7.33% (inactive)
CCOC(=O)C1CCN(c2nc3ccccc3nc2C(C#N)C(=O)OC(C)C)CC1 (stereo not given)	95	124% (inactive)	95% (inactive)	83.9% (inactive)	84.2% (inactive)	-3.45% (inactive)	87.6	84.2	1.37% (inactive)	4.6% (inactive)
CC(C)CNC(=O)c1ccccc1NC(=O)CN(c1ccc2c(c1)OCCO2)S(C)(=O)=O	92	121% (inactive)	92% (inactive)	96.8% (inactive)	92.3% (inactive)	1.55% (inactive)	90.8	92.3	-0.27% (inactive)	-8.23% (inactive)
CC(=O)NCc1ccc(C(=O)CSc2nnc(-c3ccncc3)n2Cc2ccccc2)o1	99.5	92.5% (inactive)	99.5% (inactive)	97% (inactive)	97.1% (inactive)	9.33% (inactive)	87.8	97.1	-5% (inactive)	10.3% (inactive)
CCCCC(=NCCO)C1=C(O)C(C(=O)OC)C(C)(C)CC1=O (stereo not given)	90.5	93% (inactive)	90.5% (inactive)	99.7% (inactive)	89.5% (inactive)	-0.975% (inactive)	90.5	89.5	-3.68% (inactive)	-3.81% (inactive)
Cn1c(=O)[nH]c(=O)c2c1nc(NCCCn1ccnc1)n2Cc1ccccc1	89	108% (inactive)	89% (inactive)	97.9% (inactive)	95.8% (inactive)	4.16% (inactive)	91.7	95.8	-1.47% (inactive)	-3.44% (inactive)
CC1Cc2ccccc2N1C(=O)COC(=O)Cn1nnc(-c2ccccc2)n1 (stereo not given)	110	92.5% (inactive)	110% (inactive)	88.5% (inactive)	81% (inactive)	7.38% (inactive)	73.6	81	-5.27% (inactive)	3.65% (inactive)
CCOC(=O)N1CCN(c2cc3[nH]c(=S)[nH]c3cc2F)CC1	112	83% (inactive)	112% (inactive)	100% (inactive)	89.7% (inactive)	-6.7% (inactive)	96.4	89.7	-7.2% (inactive)	-2.58% (inactive)
CC(C)c1nc(N2CCN(C(=O)c3ccco3)CC2)c2c3c(sc2n1)CCCC3	76.5	94% (inactive)	76.5% (inactive)	66.4% (inactive)	79.5% (inactive)	1.06% (inactive)	78.5	79.5	-0.53% (inactive)	20.9% (inactive)
COC(=O)[C@H](CCSC)NC(=O)Nc1cc(C)ccc1C	124	89% (inactive)	124% (inactive)	84.1% (inactive)	82.2% (inactive)	-7.82% (inactive)	90	82.2	-6.22% (inactive)	5.71% (inactive)
Fc1ccc(-c2cnc[nH]2)cc1	98.5	99.5% (inactive)	98.5% (inactive)	80.8% (inactive)	96.7% (inactive)	6.2% (inactive)	90.4	96.7	1.32% (inactive)	-8.55% (inactive)
Cc1ccc2[nH]c(=O)c(C(c3nnnn3CCc3ccccc3)N3CCOCC3)cc2c1 (stereo not given)	86	87.5% (inactive)	86% (inactive)	76.9% (inactive)	100% (inactive)	12.1% (inactive)	87.8	100	-5.95% (inactive)	-0.49% (inactive)
CC(Oc1ccccc1)C(=O)Nc1ccc(S(=O)(=O)NCC2CCCO2)cc1 (stereo not given)	89.5	94.5% (inactive)	89.5% (inactive)	101% (inactive)	98.7% (inactive)	4.12% (inactive)	94.6	98.7	-1.73% (inactive)	-5.71% (inactive)
Cc1ccc(-n2nnnc2SCC(=O)N2CCc3ccccc3C2)cc1	113	82.5% (inactive)	113% (inactive)	99.9% (inactive)	82.1% (inactive)	-8.77% (inactive)	90.8	82.1	-2.5% (inactive)	0.48% (inactive)
O=C(NC1CCCCCC1)C1CCCN(S(=O)(=O)c2cccs2)C1 (stereo not given)	90	118% (inactive)	90% (inactive)	101% (inactive)	105% (inactive)	17.6% (inactive)	87.8	105	-0.92% (inactive)	-6.5% (inactive)
CC(C)(C)OC(=O)N1CC=C2C(C#N)=C(N)C(C#N)(C#N)[C@H](c3cccnc3)[C@H]2C1	88	100% (inactive)	88% (inactive)	81.1% (inactive)	86.3% (inactive)	-12.4% (inactive)	98.7	86.3	-2.67% (inactive)	14% (inactive)
Cc1cc(NC(=O)C23CCC(C)(C(=O)O2)C3(C)C)no1 (stereo not given)	108	93% (inactive)	108% (inactive)	96.7% (inactive)	97.5% (inactive)	8.27% (inactive)	89.2	97.5	-0.78% (inactive)	0.63% (inactive)
Cn1c2c(c(=O)[nH]c1=O)C(NC(=O)c1ccco1)(C(F)(F)F)C(=O)N2 (stereo not given)	112	118% (inactive)	112% (inactive)	93.3% (inactive)	96.5% (inactive)	4.25% (inactive)	92.3	96.5	-1.45% (inactive)	0.66% (inactive)
CCOC(=O)N1CCC(NC(=O)c2ccc(OC)c(CN3CC(=O)N4CCCC4C3=O)c2)CC1 (stereo not given)	93.5	93% (inactive)	93.5% (inactive)	111% (inactive)	96% (inactive)	10% (inactive)	85.9	96	-5.92% (inactive)	-3.49% (inactive)
Cc1cc(C)nc(NS(=O)(=O)c2ccc(NC(=O)Cn3c(=O)oc4ccccc43)cc2)n1	89.5	101% (inactive)	89.5% (inactive)	89% (inactive)	86.7% (inactive)	2.6% (inactive)	84.2	86.7	-0.9% (inactive)	2% (inactive)
COC(=O)C1=CN(C)C=C(C(=O)OC)C1c1ccc(O)c(OC)c1	96.5	98% (inactive)	96.5% (inactive)	88.1% (inactive)	100% (inactive)	6.83% (inactive)	93.4	100	-3.16% (inactive)	4% (inactive)
CCOC(=O)Cc1csc(NC(=O)CSc2nnc(-c3ccncc3)n2Cc2ccco2)n1	107	82.5% (inactive)	107% (inactive)	94.1% (inactive)	97.6% (inactive)	7.66% (inactive)	89.9	97.6	-5.14% (inactive)	5.24% (inactive)
CC(C)(C)c1ccc(OCC(=O)O)cc1	102	96.5% (inactive)	102% (inactive)	108% (inactive)	104% (inactive)	13.4% (inactive)	91	104	-5.73% (inactive)	8.69% (inactive)
CCOC(=O)c1ccc(Oc2nc(NC)nc(OC)n2)cc1	100	108% (inactive)	100% (inactive)	103% (inactive)	104% (inactive)	5.53% (inactive)	98.8	104	-1.35% (inactive)	-6.67% (inactive)
COCCn1nnnc1C(c1cc2cc(C)cc(C)c2[nH]c1=O)N1CCN(c2ccccc2F)CC1 (stereo not given)	102	81.5% (inactive)	102% (inactive)	78.4% (inactive)	80.9% (inactive)	-5.39% (inactive)	86.3	80.9	-4% (inactive)	1.8% (inactive)
O=C1CC(c2ccco2)CC(O)=C1C=NCC1NCCc2ccccc21 (stereo not given)	78.5	98.5% (inactive)	78.5% (inactive)	91.5% (inactive)	90.7% (inactive)	-3.47% (inactive)	94.1	90.7	-0.92% (inactive)	7.14% (inactive)
Cc1ccc(CNC(=O)C2CCN(S(=O)(=O)c3cccs3)CC2)o1	138	87% (inactive)	138% (inactive)	89.5% (inactive)	81% (inactive)	6.39% (inactive)	74.6	81	-4.68% (inactive)	4.76% (inactive)
Cc1cc(NC(=O)CSc2nccn2-c2ccc(Cl)cc2)no1	91.5	103% (inactive)	91.5% (inactive)	111% (inactive)	106% (inactive)	28% (inactive)	78.1	106	-1.56% (inactive)	-2.38% (inactive)
CC1CCCN(C(=O)CN2CCN(C(=O)c3ccco3)CC2)C1 (stereo not given)	95.5	89.5% (inactive)	95.5% (inactive)	91.2% (inactive)	93.2% (inactive)	11.7% (inactive)	81.6	93.2	-4.13% (inactive)	-1.8% (inactive)
